High-throughput results: PubChem, several laboratories
Fibroblast inh: blocks proliferation of human lung fibroblasts. LL 47 human lung fibroblast viability, ATP luminescence; stronger effect = lower value. viability, % at 10 µM. 85,000 compounds, 1.1% hits. AID 719;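 active = viability at or below 50% in the single dose screen; inactive = viability above 50%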;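 note: compound exposure lasted 72 h before the ATP readout; 100% = median luminescence of untreated cell-only wells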
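Material: human lung fibroblast line LL 47, low passage; Evaluation: viability percentage against median untreated-cell control; Buffer or medium: 15% FBS in IMEM; Incubation: 72 h compound exposure at 37 °C after overnight plating; Dosing: 0.1% DMSO in all compound wells; Measured by: CellTiter-Glo luminescence.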
HUVEC prolif 384: inhibitors of human endothelial cell proliferation. HUVEC proliferation, CellTiter-Glo luminescence, 72 h; stronger effect = lower value. viability, % at 10 µM (by protocol). 86,000 compounds, 1.1% hits. AID 648;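 active = viability at or below 30%; inactive = viability above 30%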;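 note: 100% = median luminescence of DMSO-only cell control wells on each plate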
Jurkat viability: cytotoxic compounds reducing Jurkat cell viability | Jurkat E6.1 viability, ATP luminescence, 48 h | inhibition, % at 4 µM | 56,000 compounds, 1.2% hits;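 active = inhibition above the mean inhibition of all tested compounds plus 3 SD, cut at about 28% in these data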
H69AR inhibit: blocks growth of human H69AR lung tumor cells. viability, % at 10 µM. AID 598. H69AR lung tumor viability, ATP luminescence, 72 h; stronger effect = lower value. 85,000 compounds, 6% hits;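 active = viability at or below 40%; inactive = viability above 40%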;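 note: multidrug resistant small cell line overexpressing MRP-1 efflux transporter; 100% = mean luminescence of untreated control wells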
The depositor's hits bear a star; / = no result given. Most compounds without a hit are left out; they make up all but 6.4% or so of the library.

SMILES	Fibroblast inh	HUVEC prolif 384	Jurkat viability	H69AR inhibit
C[C@H]1CCC[C@H](O)CCCCCc2cc(O)cc(O)c2C(=O)O1	85	47	3	32*
O=C(c1ccc2c(c1)ncn2C1CCCCC1)N1CCC2(CC1)OCCO2	75	60	54*	17*
COc1ccc(Cn2c(N)c(C(=O)NCc3ccco3)c3nc4ccccc4nc32)cc1OC	76	76	-1	43
CCCCn1c(=O)c(C(=O)Nc2ccccc2S(N)(=O)=O)c(O)c2ccccc21	104	74	-4	23*
O=c1[nH]c(=O)n(CCc2ccccc2)c(O)c1C=NCc1ccc2c(c1)OCO2	80	71	/	35*
COCCNC(=O)c1c(N)n(CCC(C)C)c2nc3ccccc3nc12	102	71	/	15*
Cn1c(O)c(C=Nc2ccc(Cl)cc2)c(=O)n(C)c1=O	108	82	-7	97
c1ccc(Cn2ccnc2)cc1	101	94	/	92
C#CCN1C(=O)C2(C(C#N)=C(N)OC(C)=C2C(=O)OCc2ccccc2)c2ccccc21 (stereo unspecified)	/	98	-1	30*
C=Cn1ccnc1P(=S)(c1ccn(C)c1)c1nccn1C=C	87	88	/	96
Cc1nc2c(=O)n(C)c(=O)nc-2n(C)n1	2.5*	5.6*	/	2.6*
Cc1cc(OCC(=O)Nc2c(C)n(C)n(-c3ccccc3)c2=O)c2c3c(c(=O)oc2c1)CCC3	108	100	-1	87
CC1CCC/C=C/C2CC(O)CC2C(O)/C=C/C(=O)O1 (stereo unspecified)	11*	8.3*	/	2.9*
Nc1c(C(=O)NCc2ccco2)c2nc3ccccc3nc2n1CCN1CCCCC1	60	19*	/	1.2*
Cc1[nH]c2c(C(F)(F)F)cccc2c1CCN	71	83	53*	18*
CN1/C(=C\C=C\C2=[N+](C)c3ccc4ccccc4c3C2(C)C)C(C)(C)c2ccccc21	1.6*	2.0*	/	0.1*
FC(F)(F)c1ccc2c(c1)ncn2C1CCN(Cc2nnnn2C2CCCCC2)CC1	96	85	16	37*
Cc1cc(N2C(=O)C3CCCN3C2c2ccccc2)no1 (stereo unspecified)	97	96	-3	95
O=C(c1cccs1)c1cn(Cc2ccccc2Cl)c2ccccc12	92	93	/	34*
CC1(C)CC(=O)C(C=NCCN2CCN(C(=O)Cc3ccc(F)cc3)CC2)=C(O)C1	93	94	/	80
CCCCn1c(=O)c(C(=O)NCc2ccncc2)c(O)c2ccccc21	100	123	3	75
O=C(c1ccco1)c1cn(Cc2ccc(Cl)cc2)c2ccccc12	95	71	/	11*
CCOC(=O)c1ccc(N2C(=O)CC(N3CCC(C#N)(c4ccccc4)CC3)C2=O)cc1 (stereo unspecified)	/	109	3	101
CC(C)OC(=O)c1c(N)n(Cc2ccco2)c2nc3ccccc3nc12	87	66	/	46
CN(C)c1ccc(C(=O)c2ccc(N(C)C)cc2)cc1	55	41	/	16*
SMILES	Fibroblast inh	HUVEC prolif 384	Jurkat viability	H69AR inhibit
O=C(NC[P+](=O)O)OCc1ccccc1	102	93	-1	87
O=S1(=O)CC2(N3CCOCC3)CCCCC21 (stereo unspecified)	101	94	-5	92
Cc1n[nH]c(C)c1CCN	106	102	-2	101
CCCCCCn1c(O)c(C=NC2CCCCC2N)c(=O)[nH]c1=O (stereo unspecified)	81	5.0*	-6	29*
c1cc2n(c1)-c1c(ccc3c1OCO3)CNC2c1ccc2c(c1)OCO2 (stereo unspecified)	/	/	2	/
CCCCn1c(O)c(C(C)=NC(Cc2c[nH]c3ccccc23)C(=O)OC)c(=O)[nH]c1=O (stereo unspecified)	101	74	5	87
CNC(C(=O)c1ccccc1)C(OC(C)C)c1ccc(Cl)cc1 (stereo unspecified)	94	77	/	84
O=C1CC(N2CCC(n3c(=O)[nH]c4ccccc43)CC2)C(=O)N1c1ccc(F)cc1 (stereo unspecified)	92	92	0	103
CCCNC(=O)c1c(N)n(Cc2ccc3c(c2)OCO3)c2nc3ccccc3nc12	/	/	-2	/
O=C(Nc1ccncc1)c1c(O)c2ccccc2n(Cc2ccccc2)c1=O	92	99	/	17*
CCOC(=O)c1c(-c2ccc(OC)cc2)oc2ccc(OC(=O)N(C)C)cc12	103	72	-4	33*
COc1ccccc1N=Cc1c(O)n(C)c(=O)n(C)c1=O	93	97	-1	1.3*
CC(C)N(CCC(C(N)=O)(c1ccccc1)c1ccccn1)C(C)C (stereo unspecified)	96	90	/	84
Cc1cccnc1-n1c(C)nc2ccccc2c1=O	98	94	/	127
